From ChEMBL document CHEMBL4130455, “Design, Synthesis, and Evaluation of Tetrahydropyrrolo[1,2-c]pyrimidines as Capsid Assembly Inhibitors for HBV Treatment” (ACS Med Chem Lett, 2017)
pIC50: −log10 of the molar value. In brackets after ≈: the same amount, converted by molar mass.

Assays:
Hepatitis B virus [1] = experiment: Antiviral activity against HBV infected in human HepG2.2.15 cells assessed as inhibition of viral DNA level incubated for 3 days followed by medium replacement measured after 3 days by RT-PCR method; format: functional, organism-based; details: HepG2.2.15, 72 h
Outline: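 HepG2.2.15 cells seeded at 4 × 10^4 cells/well, compound exposure 3 days, then fresh medium and a further 3-day incubation. Supernatants collected and stored at −80 °C. HBV DNA extracted from supernatant and quantified by qPCR. IC50 reported as the mean of three experiments.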

[2] = Kinetic solubility of the compound; format: physicochemical; details: read-out: Kinetic_solubility
Hepatitis B virus [3] = experiment: Antiviral activity against HBV1.3 mer infected in hydrodynamic injection BALB/c mouse model assessed as log reduction in viral DNA in plasma at 50 mg/kg, po bid measured on day 5 by real-time PCR method relative to control
Cytochrome P450 2D6 = Cytochrome P450 2D6 (Homo sapiens, UniProt P10635); experiment: Inhibition of CYP2D6 in human liver microsomes using dextromethorphan as substrate preincubated for 10 mins followed by substrate addition measured after 10 mins in presence of NADPH by LC-MS/MS analysis; format: ADME; details: read-out: INH
Cytochrome P450 1A2 = target: T1, Cytochrome P450 1A2 (Homo sapiens, UniProt P05177); experiment: Inhibition of CYP1A2 in human liver microsomes using phenacetin as substrate preincubated for 10 mins followed by substrate addition measured after 10 mins in presence of NADPH by LC-MS/MS analysis; format: ADME
T1 sequence (P05177 whole entry): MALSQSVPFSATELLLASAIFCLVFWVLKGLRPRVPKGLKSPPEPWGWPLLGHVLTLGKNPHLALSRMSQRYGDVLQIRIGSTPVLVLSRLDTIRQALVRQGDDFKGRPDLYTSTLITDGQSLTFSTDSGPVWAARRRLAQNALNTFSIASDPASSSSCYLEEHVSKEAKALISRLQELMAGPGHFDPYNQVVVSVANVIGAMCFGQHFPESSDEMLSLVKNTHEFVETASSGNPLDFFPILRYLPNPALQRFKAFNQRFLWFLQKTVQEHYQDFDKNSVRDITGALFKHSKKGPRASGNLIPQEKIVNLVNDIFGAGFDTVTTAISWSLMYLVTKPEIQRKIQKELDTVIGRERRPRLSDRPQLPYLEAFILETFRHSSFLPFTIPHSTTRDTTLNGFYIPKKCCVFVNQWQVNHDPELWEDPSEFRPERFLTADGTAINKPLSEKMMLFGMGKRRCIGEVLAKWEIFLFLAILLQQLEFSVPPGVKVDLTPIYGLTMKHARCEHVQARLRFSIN

Hepatitis B virus [4] = experiment: Antiviral activity against HBV1.3 mer infected in hydrodynamic injection BALB/c mouse model assessed as log reduction in viral DNA in liver at 50 mg/kg, po bid measured on day 7 by real-time PCR method relative to control; format: functional
Outline: (§1)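 HBV DNA mouse model established by hydrodynamic injection. Mice, n = 6 per group, dosed orally twice daily with compound or vehicle (0.5% HEC). HBV DNA in plasma and liver measured by qPCR; log reduction taken versus the vehicle group. Error shown as standard error; significance by Student's t test.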

[5] = Half life in Balb/c mouse at 1 mg/kg, iv administered as bolus by LC-MS/MS analysis; format: ADME, organism-based; details: in vivo
Outline: (§2)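 Single-dose PK in female Balb/c mice, n = 3 per compound; dosing vehicle 0.5% HEC, formulated at 1.00 mg/mL.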

[6] = Clearance in Balb/c mouse at 1 mg/kg, iv administered as bolus by LC-MS/MS analysis; format: ADME, organism-based; details: in vivo; outline: as §2
[7] = Ratio of AUC (0 to 4 hrs) in Balb/c mouse liver to plasma administered orally by LC-MS/MS analysis; format: ADME; details: liver and plasma, po, read-out: Ratio AUC
[8] = Lipophilicity, log D of the compound; format: physicochemical; details: octanol/water
[9] = AUC (0 to last) in Balb/c mouse at 1 mg/kg, iv administered as bolus by LC-MS/MS analysis; format: ADME, organism-based; design: dose 1 mg/kg, time 0 - last, route intravenous; details: in vivo; outline: as §2
Hepatitis B virus [10] = experiment: Antiviral activity against HBV1.3 mer infected in hydrodynamic injection BALB/c mouse model assessed as log reduction in viral DNA in plasma at 50 mg/kg, po bid measured on day 3 by real-time PCR method relative to control; format: functional; outline: as §1
Cytochrome P450 2C9 = Cytochrome P450 2C9 (Homo sapiens, UniProt P11712); experiment: Inhibition of CYP2C9 in human liver microsomes using diclofenac as substrate preincubated for 10 mins followed by substrate addition measured after 10 mins in presence of NADPH by LC-MS/MS analysis; format: ADME
[11] = AUC (0 to last) in Balb/c mouse at 10 mg/kg, po administered via gavage by LC-MS/MS analysis; format: ADME, organism-based; design: dose 10 mg/kg, time 0 - last, route oral; details: in vivo; outline: as §2
Cytochrome P450 2C19 = Cytochrome P450 2C19 (Homo sapiens, UniProt P33261); experiment: Inhibition of CYP2C19 in human liver microsomes using S-mephenytoin as substrate preincubated for 10 mins followed by substrate addition measured after 10 mins in presence of NADPH by LC-MS/MS analysis; format: ADME
Cytochrome P450 3A4 = Cytochrome P450 3A4 (Homo sapiens, UniProt P08684); experiment: Inhibition of CYP3A4 in human liver microsomes using midazolam as substrate preincubated for 10 mins followed by substrate addition measured after 10 mins in presence of NADPH by LC-MS/MS analysis; format: ADME; details: read-out: INH
[12] = Oral bioavailability in Balb/c mouse at 10 mg/kg administered via gavage by LC-MS/MS analysis; format: ADME, organism-based; details: in vivo; outline: as §2
Core antigen = Core antigen (Hepatitis B virus, UniProt Q03732); experiment: Inhibition of HBV C150-Bodipy FL N-(2-aminoethyl) maleimide labeled capsid assessed as reduction in NaCl-induced capsid assembly preincubated for 15 mins followed by NaCl addition measured after 1 hr by fluorescence quenching assay
[13] = Cmax in Balb/c mouse at 10 mg/kg, po administered via gavage by LC-MS/MS analysis; format: ADME, organism-based; design: dose 10 mg/kg, route oral; details: in vivo; outline: as §2
[14] = Volume of distribution at steady state in Balb/c mouse at 1 mg/kg, iv administered as bolus by LC-MS/MS analysis; format: ADME, organism-based; details: in vivo, read-out: Vdss; outline: as §2

Cytochrome P450 3A4, sequence (P08684 whole entry): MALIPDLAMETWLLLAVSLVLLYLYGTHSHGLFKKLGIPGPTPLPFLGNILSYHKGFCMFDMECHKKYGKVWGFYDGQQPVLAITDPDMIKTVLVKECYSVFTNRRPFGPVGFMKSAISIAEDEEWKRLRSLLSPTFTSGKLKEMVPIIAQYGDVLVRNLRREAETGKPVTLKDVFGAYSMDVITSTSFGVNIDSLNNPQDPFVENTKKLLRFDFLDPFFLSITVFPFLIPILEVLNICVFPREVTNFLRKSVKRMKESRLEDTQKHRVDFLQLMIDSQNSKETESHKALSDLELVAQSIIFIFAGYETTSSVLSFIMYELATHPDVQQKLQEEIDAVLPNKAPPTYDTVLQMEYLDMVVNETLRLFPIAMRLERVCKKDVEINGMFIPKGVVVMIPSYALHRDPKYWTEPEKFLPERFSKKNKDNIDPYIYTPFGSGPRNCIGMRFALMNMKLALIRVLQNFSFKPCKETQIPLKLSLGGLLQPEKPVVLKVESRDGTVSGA
Cytochrome P450 2D6, sequence (P10635 whole entry): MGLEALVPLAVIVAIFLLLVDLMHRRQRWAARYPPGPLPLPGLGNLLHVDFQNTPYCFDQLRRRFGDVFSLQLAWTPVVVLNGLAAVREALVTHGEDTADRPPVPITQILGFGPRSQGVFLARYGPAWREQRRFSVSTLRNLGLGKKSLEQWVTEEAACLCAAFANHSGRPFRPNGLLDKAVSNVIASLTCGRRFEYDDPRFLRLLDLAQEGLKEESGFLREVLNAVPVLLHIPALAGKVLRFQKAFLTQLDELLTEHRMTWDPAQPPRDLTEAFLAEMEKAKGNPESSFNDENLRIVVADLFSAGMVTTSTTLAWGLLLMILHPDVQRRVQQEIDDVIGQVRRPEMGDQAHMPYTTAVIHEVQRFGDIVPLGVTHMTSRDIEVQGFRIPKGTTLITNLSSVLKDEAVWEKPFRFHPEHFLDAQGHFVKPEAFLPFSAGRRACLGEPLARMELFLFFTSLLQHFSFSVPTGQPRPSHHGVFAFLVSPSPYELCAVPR
Core antigen, sequence (Q03732 whole entry): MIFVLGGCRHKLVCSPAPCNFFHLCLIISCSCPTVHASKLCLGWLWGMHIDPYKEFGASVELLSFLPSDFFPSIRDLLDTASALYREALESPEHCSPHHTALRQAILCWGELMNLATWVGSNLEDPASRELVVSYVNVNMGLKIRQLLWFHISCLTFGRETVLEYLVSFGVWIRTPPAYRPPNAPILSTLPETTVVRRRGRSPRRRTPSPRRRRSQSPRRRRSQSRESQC
Cytochrome P450 2C19, sequence (P33261 whole entry): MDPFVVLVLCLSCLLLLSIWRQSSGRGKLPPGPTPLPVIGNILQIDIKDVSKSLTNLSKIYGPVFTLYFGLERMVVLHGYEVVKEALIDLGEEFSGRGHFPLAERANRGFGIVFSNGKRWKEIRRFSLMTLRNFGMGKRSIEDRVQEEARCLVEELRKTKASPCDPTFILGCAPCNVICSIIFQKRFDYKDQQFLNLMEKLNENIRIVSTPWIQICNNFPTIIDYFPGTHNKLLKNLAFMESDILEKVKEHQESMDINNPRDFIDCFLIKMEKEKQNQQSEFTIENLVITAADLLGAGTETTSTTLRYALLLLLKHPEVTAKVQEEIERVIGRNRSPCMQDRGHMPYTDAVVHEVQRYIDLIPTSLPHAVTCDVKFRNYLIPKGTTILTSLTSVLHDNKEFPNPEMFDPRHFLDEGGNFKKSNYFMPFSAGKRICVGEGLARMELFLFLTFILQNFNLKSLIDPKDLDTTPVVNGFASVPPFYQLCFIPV
Cytochrome P450 2C9, sequence (P11712 whole entry): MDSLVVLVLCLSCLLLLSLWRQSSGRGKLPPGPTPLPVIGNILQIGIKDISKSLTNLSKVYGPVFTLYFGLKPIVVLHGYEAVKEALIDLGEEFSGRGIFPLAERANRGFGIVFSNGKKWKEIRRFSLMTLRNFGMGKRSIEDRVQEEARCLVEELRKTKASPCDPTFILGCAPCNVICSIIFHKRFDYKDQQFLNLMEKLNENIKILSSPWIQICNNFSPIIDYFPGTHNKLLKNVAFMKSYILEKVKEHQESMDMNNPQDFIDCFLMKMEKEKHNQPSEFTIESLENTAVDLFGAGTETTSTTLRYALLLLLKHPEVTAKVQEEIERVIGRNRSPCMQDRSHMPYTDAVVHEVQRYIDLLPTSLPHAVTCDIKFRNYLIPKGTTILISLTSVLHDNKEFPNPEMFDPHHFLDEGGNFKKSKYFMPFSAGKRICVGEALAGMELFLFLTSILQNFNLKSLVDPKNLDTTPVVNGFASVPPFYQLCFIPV

| SMILES | pIC50 (Hepatitis B virus [1]) | further results |
| --- | --- | --- |
| CCOC(=O)C1=C2CCCN2C(c2nccs2)=NC1c1cc(F)ccc1Cl (stereo not drawn) | < 5.00 |  |
| CCOC(=O)C1=C2CCC(C)N2C(c2nccs2)=NC1c1ccc(F)cc1Cl (stereo not drawn) | 2.10 |  |
| COC(=O)C1=C2C[C@@H](NC(=O)OC(C)(C)C)CN2C(c2nccs2)=N[C@H]1c1ccc(F)cc1Cl | 4.30 |  |
| CCOC(=O)C1=C2CN(C(C)=O)CCN2C(c2nccs2)=NC1c1ccc(F)cc1Br (stereo not drawn) | 6.11 |  |
| CCOC(=O)C1=C2CCCN2C(c2nccs2)=NC1c1cccc(F)c1Cl (stereo not drawn) | 6.51 |  |
| CCOC(=O)C1=C2CCCN2C(c2nccs2)=NC1c1cc(Cl)sc1Cl (stereo not drawn) | 5.77 |  |
| CCOC(=O)C1=C2CCCN2C(c2ncco2)=NC1c1ccc(F)cc1Cl (stereo not drawn) | 5.20 |  |
| CCOC(=O)C1=C2CCCN2C(c2nccs2)=NC1c1ccc(F)cc1F (stereo not drawn) | 6.29 |  |
| CN(C)CCOC(=O)C1=C2CCCN2C(c2nccs2)=NC1c1ccc(F)cc1Cl (stereo not drawn) | < 5.00 |  |
| CCOC(=O)C1=C2CCCN2C(c2nccs2)=NC1c1ccc(F)cc1 (stereo not drawn) | 5.92 |  |
| CCOC(=O)C1=C2CCCCN2C(c2nccs2)=NC1c1ccc(F)cc1Cl (stereo not drawn) | 5.85 |  |
| COC(=O)C1=C2C[C@H](NS(C)(=O)=O)CN2C(c2nccs2)=N[C@H]1c1ccc(F)cc1Cl | 8.00 | solubility kinetic [2]: 22 µM (≈ 10.7 µg/mL); FC (Hepatitis B virus [3]): 2.57; pIC50 (Cytochrome P450 2D6): < 4.30; INH (Cytochrome P450 1A2): > 50 µM; FC (Hepatitis B virus [4]): 0.68; half-life [5]: 66 min; clearance [6]: 21 mL/min/kg; Kp [7]: 10; logD [8]: 2.8; AUC(0-t) [9]: 1.7 µM·h; FC (Hepatitis B virus [10]): 2.05; INH (Cytochrome P450 2C9): 28 µM; AUC(0-t) [11]: 9.1 µM·h; INH (Cytochrome P450 2C19): 39 µM; pIC50 (Cytochrome P450 3A4): 4.96; bioavailability [12]: 54%; pIC50 (Core antigen): 6.10; Cmax [13]: 4.7 µM; Vd [14]: 2 L/kg |
| COC(=O)C1=C2C[C@@H](NS(C)(=O)=O)CN2C(c2nccs2)=N[C@H]1c1ccc(F)cc1Cl | 7.22 |  |
| CCOC(=O)C1=C2CCCN2C(c2ncc(F)cn2)=NC1c1ccc(F)cc1Cl (stereo not drawn) | < 5.00 |  |
| CCOC(=O)C1=C2CCCN2C(c2ccsn2)=NC1c1ccc(F)cc1Cl (stereo not drawn) | 5.55 |  |
| CCOC(=O)C1=C2C[C@H](N(C)C)CN2C(c2nccs2)=N[C@H]1c1ccc(F)cc1Br | 3.30 |  |
| CCOC(=O)C1=C2CCCN2C(c2nccs2)=NC1c1ncc(F)cc1F (stereo not drawn) | < 5.00 |  |
| CCOC(=O)C1=C2CCCN2C(c2ccc(F)cn2)=NC1c1ccc(F)cc1Cl (stereo not drawn) | 5.08 |  |
| CCOC(=O)C1=C2CNC(=O)CN2C(c2nccs2)=NC1c1ccc(F)cc1Br (stereo not drawn) | 5.46 |  |
| CCOC(=O)C1=C2CCCN2C(C2CC2)=NC1c1ccc(F)cc1Cl (stereo not drawn) | < 5.00 |  |
| COCOC(=O)C1=C2CCCN2C(c2nccs2)=NC1c1ccc(F)cc1Cl (stereo not drawn) | 5.68 |  |
| CCOC(=O)C1=C2CCN2C(c2nccs2)=NC1c1ccc(F)cc1Cl (stereo not drawn) | 5.39 |  |
| CCOC(=O)C1=C2C[C@@H](NS(C)(=O)=O)CN2C(c2nccs2)=N[C@H]1c1ccc(F)cc1Cl | 4.15 |  |
| CCOC(=O)C1=C2CN(S(C)(=O)=O)CCN2C(c2nccs2)=NC1c1ccc(F)cc1Br (stereo not drawn) | 6.09 |  |
